Here are results for six compounds from paper PMC3286832 (Nature Communications, 2011).

One experiment concerns the target GLP catalytic SET domain (Homo sapiens, UniProt Q9H9B1). Put plainly: In vitro methylation assay with GLP catalytic SET domain. The format is biochemical. Particulars: [methyl-3H]AdoMet, SDS–PAGE and fluorography / autoradiogram. The procedure, abridged: (§1)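 E. coli-expressed hG9a or hGLP SET domain (1.6 μM) was incubated with 13.0 μM substrate (mDnmt3a N-terminal fragments or other GST-tagged proteins) and 2.8 μM [methyl-3H]AdoMet in 20 mM Tris–HCl pH 8.5 at 30 °C for 8 min. Products were resolved by SDS–PAGE and detected by fluorography/autoradiography.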

Another experiment addresses G9a catalytic SET domain (Homo sapiens, UniProt Q96KQ7). Put plainly: In vitro methylation assay with G9a catalytic SET domain. In kind it is biochemical. Particulars: [methyl-3H]AdoMet, 30 °C, 8 min, pH 8.5, SDS–PAGE and fluorography. The procedure, abridged: as §1
For the next experiment, the target named is T1, MPP8 chromodomain (Homo sapiens, UniProt Q99549).
T1 sequence (Q99549 59-118 limits assumed): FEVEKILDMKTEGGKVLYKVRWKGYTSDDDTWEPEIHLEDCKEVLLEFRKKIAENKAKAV
Put plainly: Co-crystal structure MPP8 chromodomain–hDNMT3AK47me2 peptide. In kind it is binding.

Experiment [1] concerns DNA methylation, H3K9 methylation, H3K4 methylation. The settings on record: ref [4]; cited from earlier work.

Sequence of GLP catalytic SET domain (Q9H9B1 1126-1243 limits assumed): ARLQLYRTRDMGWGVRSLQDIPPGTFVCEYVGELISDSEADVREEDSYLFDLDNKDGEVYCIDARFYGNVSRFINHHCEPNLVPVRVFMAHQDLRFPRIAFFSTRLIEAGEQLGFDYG
Sequence of G9a catalytic SET domain (Q96KQ7 1038-1155 limits assumed): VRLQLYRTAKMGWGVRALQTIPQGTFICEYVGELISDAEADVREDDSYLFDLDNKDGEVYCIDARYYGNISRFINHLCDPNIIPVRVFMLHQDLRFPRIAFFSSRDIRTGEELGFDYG

For “Dnmt3a-N: N-terminal fragment of mouse Dnmt3a (residues 1–274)”, the “methylation by GLP” value with GLP catalytic SET domain is reported as “methylate the N-terminal fragment of Dnmt3a”. In addition, the “methylation by G9a” value with G9a catalytic SET domain is recorded as “methylate the N-terminal fragment of Dnmt3a”.

Consider YEPSTTARKVGRPGR [hDNMT3AK47me2], for which the “pairwise root-mean-square-deviation to MPP8-H3K9me3 structure” value on MPP8 chromodomain (54 pairs of main-chain atoms, vs PDB 3QO2) is given as ~ 0.6 Å. In addition, the “binding mode in MPP8 chromodomain” value on MPP8 chromodomain (crystal structure (3SVM)) is “bound in an extended conformation in an acidic cleft of the chromodomain”.

With “hDNMT3A residues 1–94: GST-tagged hDNMT3A N-terminal fragment”, the “methylation by GLP” value in the experiment with GLP catalytic SET domain is given as “are methylated”.

Consider “hDNMT3A K47R (residues 1–223): K47R substitution in hDNMT3A N-terminal domain”, for which, in the experiment with GLP catalytic SET domain, the “methylation by GLP” value is given as “eliminates methylation”.

Consider `Nc1ncn([C@H]2C[C@H](O)[C@@H](CO)O2)c(=O)n1` [5-aza-2′-deoxycytidine], for which the “effect on DNA, H3K9 and H3K4 methylation” value in experiment [1] is “leads to depletion of DNA methylation and of H3K9 methylation, and a corresponding increase in H3K4 methylation”.

With “hDNMT3A residues 1–223: GST-tagged hDNMT3A N-terminal fragment”, the “methylation by GLP” value with GLP catalytic SET domain is “are methylated”.
